Reference: ChEMBL document CHEMBL1955828, “Anti-mycobacterial activities of some cationic and anionic calix[4]arene derivatives” (Bioorg Med Chem, 2012)
Values after ≈ are worked out from the molar mass of the structure shown.

Columns and labels:
[1] = tested on: Mycobacterium tuberculosis; experiment: Antimycobacterial activity against Mycobacterium tuberculosis H37Rv after 6 days by MTT assay; type: functional, organism-based; conditions: 144 h
Method in brief: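 Twofold serial compound dilutions in Middlebrook 7H9 broth were inoculated with bacterial suspension in 7H9 (H37Rv, or INH-resistant MYC5165) and incubated 6 days. MTT (1 mg/mL) was then added, followed by 1 more day of incubation, solubilisation buffer, and OD read at 570 nm. MIC was the lowest concentration inhibiting growth relative to untreated bacilli, and IC50 was also determined.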

[2] = tested on: Mycobacterium tuberculosis; experiment: Antimycobacterial activity against Mycobacterium tuberculosis H37Rv at 1 uM after 6 days by MTT assay; type: functional; conditions: 144 h, read-out: GI
[3] = tested on: Mycobacterium tuberculosis; experiment: Antimycobacterial activity against Mycobacterium tuberculosis H37Rv at 10 uM after 6 days by MTT assay; type: functional; conditions: 144 h, read-out: GI
Escherichia coli = experiment: Antibacterial activity against Escherichia coli ATCC 25922 by microdilution method; type: functional
Pseudomonas aeruginosa = experiment: Antibacterial activity against Pseudomonas aeruginosa ATCC 27853 by microdilution method; type: functional
Enterococcus faecalis = experiment: Antibacterial activity against Enterococcus faecalis ATCC 29212 by microdilution method; type: functional
Staphylococcus aureus = experiment: Antibacterial activity against Staphylococcus aureus ATCC 25923 by microdilution method; type: functional
[4] = Cytotoxicity against human MRC5 cells by MTT assay; type: cell-based

SMILES | MIC [1] [µM] | inhibition of growth at 1 µM [2] [%] | inhibition of growth at 10 µM [3] [%] | further results
Cc1ccnc(-c2cc(C)ccn2)c1 | 136 (≈ 25 µg/mL) |  |  | 
Cc1cccc(-c2cccc(COc3c4cc(S(=O)(=O)O)cc3Cc3cc(S(=O)(=O)O)cc(c3O)Cc3cc(S(=O)(=O)O)cc(c3OCc3cccc(-c5cccc(C)n5)n3)Cc3cc(S(=O)(=O)O)cc(c3O)C4)n2)n1 | > 50 |  |  | 
Cc1csc(-c2nc(COc3c4cc(S(=O)(=O)O)cc3Cc3cc(S(=O)(=O)O)cc(c3O)Cc3cc(S(=O)(=O)O)cc(c3OCc3csc(-c5nc(C)cs5)n3)Cc3cc(S(=O)(=O)O)cc(c3O)C4)cs2)n1 | > 50 |  |  | 
Cc1cccc(-c2cccc(COc3c4cc(CC(=O)O)cc3Cc3cc(CC(=O)O)cc(c3O)Cc3cc(CC(=O)O)cc(c3OCc3cccc(-c5cccc(C)n5)n3)Cc3cc(CC(=O)O)cc(c3O)C4)n2)n1 | > 50 |  |  | 
Cc1cccc(-c2cccc(COc3c4cc(CP(=O)(O)O)cc3Cc3cc(CP(=O)(O)O)cc(c3O)Cc3cc(CP(=O)(O)O)cc(c3OCc3cccc(-c5cccc(C)n5)n3)Cc3cc(CP(=O)(O)O)cc(c3O)C4)n2)n1 | 50 (≈ 58.2 µg/mL) |  |  | IC50 [1]: 12400 nM
NCCc1cc2c(O)c(c1)Cc1cc(CCN)cc(c1O)Cc1cc(CCN)cc(c1O)Cc1cc(CCN)cc(c1O)C2 | 3.2 (≈ 1.91 µg/mL) | 27 | 76 | IC50 [1]: 400 nM
Cc1cccc(-c2cccc(COc3c4cc(CCN)cc3Cc3cc(CCN)cc(c3O)Cc3cc(CCN)cc(c3OCc3cccc(-c5cccc(C)n5)n3)Cc3cc(CCN)cc(c3O)C4)n2)n1 |  | 7 | 0 | 
Cc1csc(-c2nc(COc3c4cc(CCN)cc3Cc3cc(CCN)cc(c3O)Cc3cc(CCN)cc(c3OCc3csc(-c5nc(C)cs5)n3)Cc3cc(CCN)cc(c3O)C4)cs2)n1 |  | 25 | 19 | 
Cc1ccc(-c2ccc(COc3c4cc(CCN)cc3Cc3cc(CCN)cc(c3O)Cc3cc(CCN)cc(c3OCc3ccc(-c5ccc(C)cn5)nc3)Cc3cc(CCN)cc(c3O)C4)cn2)nc1 | 0.8 (≈ 0.769 µg/mL) | 63 | 81 | IC50 [1]: 200 nM
Cc1cccc(-c2cccc(COc3c4cc(CCNC(=N)N)cc3Cc3cc(CCNC(=N)N)cc(c3O)Cc3cc(CCNC(=N)N)cc(c3OCc3cccc(-c5cccc(C)n5)n3)Cc3cc(CCNC(=N)N)cc(c3O)C4)n2)n1.O=C(O)C(F)(F)F |  | 7 | 10 | MIC (Escherichia coli): 4 µg/mL; MIC (Pseudomonas aeruginosa): 4 µg/mL; MIC (Enterococcus faecalis): 4 µg/mL; MIC (Staphylococcus aureus): 4 µg/mL
Cc1ccc(-c2ccc(COc3c4cc(CCNC(=N)N)cc3Cc3cc(CCNC(=N)N)cc(c3O)Cc3cc(CCNC(=N)N)cc(c3OCc3ccc(-c5ccc(C)cn5)nc3)Cc3cc(CCNC(=N)N)cc(c3O)C4)cn2)nc1.O=C(O)C(F)(F)F | 0.8 | 62 | 98 | MIC (Escherichia coli): 4 µg/mL; CC50 [4]: 128 µg/mL; MIC (Pseudomonas aeruginosa): 4 µg/mL; IC50 [1]: 50 nM; MIC (Enterococcus faecalis): 4 µg/mL; MIC (Staphylococcus aureus): 4 µg/mL
Cc1csc(-c2nc(COc3c4cc(CCNC(=N)N)cc3Cc3cc(CCNC(=N)N)cc(c3O)Cc3cc(CCNC(=N)N)cc(c3OCc3csc(-c5nc(C)cs5)n3)Cc3cc(CCNC(=N)N)cc(c3O)C4)cs2)n1.O=C(O)C(F)(F)F | 1.6 | 54 | 90 | MIC (Escherichia coli): 4 µg/mL; CC50 [4]: 16 µg/mL; MIC (Pseudomonas aeruginosa): 4 µg/mL; IC50 [1]: 400 nM; MIC (Enterococcus faecalis): 4 µg/mL; MIC (Staphylococcus aureus): 4 µg/mL
N=C(N)NCCc1cc2c(O)c(c1)Cc1cc(CCNC(=N)N)cc(c1O)Cc1cc(CCNC(=N)N)cc(c1O)Cc1cc(CCNC(=N)N)cc(c1O)C2.O=C(O)C(F)(F)F | 0.8 | 73 | 97 | MIC (Escherichia coli): 4 µg/mL; CC50 [4]: 256 µg/mL; MIC (Pseudomonas aeruginosa): 4 µg/mL; IC50 [1]: 250 nM; MIC (Enterococcus faecalis): 4 µg/mL; MIC (Staphylococcus aureus): 4 µg/mL
O=C(O)Cc1cc2c(O)c(c1)Cc1cc(CC(=O)O)cc(c1O)Cc1cc(CC(=O)O)cc(c1O)Cc1cc(CC(=O)O)cc(c1O)C2 |  | 0 | 7 | 
O=P(O)(O)Cc1cc2c(O)c(c1)Cc1cc(CP(=O)(O)O)cc(c1O)Cc1cc(CP(=O)(O)O)cc(c1O)Cc1cc(CP(=O)(O)O)cc(c1O)C2 |  | 0 | 5 | 
O=S(=O)(O)c1cc2c(O)c(c1)Cc1cc(S(=O)(=O)O)cc(c1O)Cc1cc(S(=O)(=O)O)cc(c1O)Cc1cc(S(=O)(=O)O)cc(c1O)C2 |  | 0 | 0 | 
Cc1csc(-c2nc(COc3c4cc(CC(=O)O)cc3Cc3cc(CC(=O)O)cc(c3O)Cc3cc(CC(=O)O)cc(c3OCc3csc(-c5nc(C)cs5)n3)Cc3cc(CC(=O)O)cc(c3O)C4)cs2)n1 | > 50 |  |  | 
Cc1csc(-c2nc(COc3c4cc(CP(=O)(O)O)cc3Cc3cc(CP(=O)(O)O)cc(c3O)Cc3cc(CP(=O)(O)O)cc(c3OCc3csc(-c5nc(C)cs5)n3)Cc3cc(CP(=O)(O)O)cc(c3O)C4)cs2)n1 | 50 (≈ 59.5 µg/mL) |  |  | 
O=C(O)c1cn(C2CC2)c2cc(N3CCNCC3)c(F)cc2c1=O [CIPROFLOXACIN] | 2.5 (≈ 0.828 µg/mL) |  |  | 
c1ccc(-c2ccccn2)nc1 [DIPYRIDYL] | 160 (≈ 25 µg/mL) |  |  | 
CC[C@@H](CO)NCCN[C@@H](CC)CO [ETHAMBUTOL] | 9.8 (≈ 2 µg/mL) |  | 65 | 
CCc1cc(C(N)=S)ccn1 [ETHIONAMIDE] | 9 (≈ 1.5 µg/mL) |  |  | 
NNC(=O)c1ccncc1 [ISONIAZID] | 0.6 (≈ 0.0823 µg/mL) |  |  | 
CO[C@H]1/C=C/O[C@@]2(C)Oc3c(C)c(O)c4c(O)c(c(/C=N/N5CCN(C)CC5)c(O)c4c3C2=O)NC(=O)/C(C)=C\C=C\[C@H](C)[C@H](O)[C@@H](C)[C@@H](O)[C@@H](C)[C@H](OC(C)=O)[C@@H]1C [RIFAMPIN] | 0.24 (≈ 0.198 µg/mL) |  |  | 
CN[C@@H]1[C@H](O[C@H]2[C@H](O[C@H]3[C@H](O)[C@@H](O)[C@H](N=C(N)N)[C@@H](O)[C@@H]3N=C(N)N)O[C@@H](C)[C@]2(O)C=O)O[C@@H](CO)[C@H](O)[C@H]1O [STREPTOMYCIN] | 0.7 (≈ 0.407 µg/mL) |  |  | 
